Among the data in ChEMBL document CHEMBL1128670, “Hypoxia-selective antitumor agents. 11. Chlorambucil N-oxide: a reappraisal of its synthesis, stability, and selective toxicity for hypoxic cells” (J Med Chem, 1995) are IC50, CT10 and Ratio values, retold here.

Assay [1] relates to CHO-AA8. The experiment in a line: Growth inhibition activity was measured in repair proficient AA8 cells under aerobic conditions (4 hours drug exposure). It counts as functional, cell-based. As to conditions: Cricetulus griseus, CHO-AA8, 4 h.
In assay [2] the test system is CHO-AA8. The experiment in a line: Activity to reduce the surviving fraction to 10% (CT10) was used as an inverse measure of cytotoxic potency in aerobic conditions. It counts as functional, Cricetulus griseus. The procedure, abridged:
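Clonogenic survival assay in magnetically stirred 10 mL suspensions of late-log AA8 cells (10⁶/mL) under continuous gassing with 5% CO₂ in air. Samples were removed periodically during drug exposure. CT₁₀ is the concentration × time giving 10% surviving fraction, used as an inverse measure of cytotoxicity.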

For assay [3], the system named is UV4. The experiment in a line: Growth inhibition activity was measured in repair deficient UV4 cells under aerobic conditions (4 hours drug exposure). It is filed as functional, cell-based. As to conditions: Cricetulus griseus, UV4, 4 h.
The nature of assay [4]: Ratio of activities reducing surviving fraction to 10% (T10) under aerobic vs hypoxic conditions. It is filed as functional. The procedure, abridged: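 Late-log AA8 cells (10⁶/mL) in stirred 10 mL suspensions were gassed continuously with 5% CO₂ in air or in N₂, with periodic sampling for clonogenic survival. The time to 10% survival (T₁₀) was found under each gas at the same drug concentration. The value is the mean of air/N₂ T₁₀ ratios; errors are ranges (two determinations) or standard errors.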

What is called IC50 is the concentration that gives 50% inhibition. A low value points to inhibition by little substance. In the case of `O=C(O)CCCc1ccc(NCCCl)cc1`, the results for the IC50 in assay [1] and in assay [3] were > 250 µM and 90 µM, respectively. Besides, in assay [2], the CT10 amounted to 2080 µM·h. For the same compound, the Ratio in assay [4] is 1.26.
Regarding `O=C(O)CCCc1ccc(N(CCCl)OCCCl)cc1`, the results for the IC50 in assay [1] and in assay [3] were 456 µM and 176 µM, respectively. Besides, the CT10 in assay [2] was >2400 µM·h.
As for `O=C(O)CCCc1ccc(N(CCCl)CCCl)cc1` [CHLORAMBUCIL], the IC50 is 38 µM in assay [1] and 1.2 µM in assay [3]. Further, the CT10 in assay [2] was 85.2 µM·h. The Ratio in assay [4] amounted to 1.28.
